Measurements taken from ChEMBL document CHEMBL4715736, “Identification of anticancer agents based on the thieno[2,3-b]pyridine and 1H-pyrazole molecular scaffolds” (2016).

system: ACHN; assay: Growth inhibition of human ACHN cells incubated for 48 hrs by sulforhodamine B assay; type: functional; settings: not given
In short: (§1)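 NCI Developmental Therapeutics Program NCI60 panel. Compounds that were active in the 10 µM one-dose screen went on to dose–response testing. Growth at each concentration is expressed relative to untreated control (100%). GI50 (concentration giving 50% of maximal inhibition of proliferation) and TGI (concentration giving total growth inhibition) were derived from the curves.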

SMILES | GI50 | TGI
Cc1cc(C)c(NC(=O)c2sc3nc4c(cc3c2N)CN(Cc2ccccc2)CC4)c(C)c1 | 6.31 µM | > 100 µM

same assay, conditions: read-out: LC50 (the source's name)

SMILES | CC50
Cc1cc(C)c(NC(=O)c2sc3nc4c(cc3c2N)CN(Cc2ccccc2)CC4)c(C)c1 | > 100 µM

system: SK-MEL-5; assay: Growth inhibition of human SK-MEL-5 cells assessed as cell growth at 100 uM incubated for 48 hrs by sulforhodamine B assay relative to control; type: functional; settings: read-out: Activity

SMILES | growth at 100 µM
Cc1cc(C)c(NC(=O)c2sc3nc4c(cc3c2N)CN(Cc2ccccc2)CC4)c(C)c1 | -49%

system: Hs-578T; assay: Growth inhibition of human Hs-578T cells assessed as cell growth at 0.01 uM incubated for 48 hrs by sulforhodamine B assay relative to control; type: functional; settings: read-out: Activity

SMILES | growth at 0.01 µM
Cc1cc(C)c(NC(=O)c2sc3nc4c(cc3c2N)CN(Cc2ccccc2)CC4)c(C)c1 | 84%

system: SF-295; assay: Growth inhibition of human SF-295 cells assessed as cell growth at 100 uM incubated for 48 hrs by sulforhodamine B assay relative to control; type: functional; settings: read-out: Activity

SMILES | growth at 100 µM
Cc1cc(C)c(NC(=O)c2sc3nc4c(cc3c2N)CN(Cc2ccccc2)CC4)c(C)c1 | -2%

system: K562; assay: Growth inhibition of human K562 cells assessed as cell growth at 0.01 uM incubated for 48 hrs by sulforhodamine B assay relative to control; type: functional; settings: read-out: Activity

SMILES | growth at 0.01 µM
Cc1cc(C)c(NC(=O)c2sc3nc4c(cc3c2N)CN(Cc2ccccc2)CC4)c(C)c1 | 108%

system: HT-29; assay: Growth inhibition of human HT-29 cells incubated for 48 hrs by sulforhodamine B assay; type: functional; settings: not given
In short: (§2)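 NCI60 panel at the NCI Developmental Therapeutics Program. Only compounds active in the 10 µM screen went to dose-response testing. GI50, the concentration giving 50% of maximal inhibition of proliferation, and TGI, the concentration giving total growth inhibition, were derived from the dose-response curves.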

SMILES | GI50 | LC50 | TGI
Cc1cc(C)c(NC(=O)c2sc3nc4c(cc3c2N)CN(Cc2ccccc2)CC4)c(C)c1 | 2.88 µM | > 100 µM | 13.2 µM

system: RPMI-8226; assay: Growth inhibition of human RPMI-8226 cells assessed as cell growth at 0.01 uM incubated for 48 hrs by sulforhodamine B assay relative to control; type: functional; settings: read-out: Activity

SMILES | growth at 0.01 µM
Cc1cc(C)c(NC(=O)c2sc3nc4c(cc3c2N)CN(Cc2ccccc2)CC4)c(C)c1 | 101%

system: HCT-116; assay: Growth inhibition of human HCT-116 cells assessed as cell growth at 100 uM incubated for 48 hrs by sulforhodamine B assay relative to control; type: functional; settings: read-out: Activity

SMILES | growth at 100 µM
Cc1cc(C)c(NC(=O)c2sc3nc4c(cc3c2N)CN(Cc2ccccc2)CC4)c(C)c1 | -64%

system: A498; assay: Growth inhibition of human A498 cells assessed as cell growth at 0.1 uM incubated for 48 hrs by sulforhodamine B assay relative to control; type: functional; settings: read-out: Activity; in short: as §1

SMILES | growth at 0.1 µM
Cc1cc(C)c(NC(=O)c2sc3nc4c(cc3c2N)CN(Cc2ccccc2)CC4)c(C)c1 | 91%

system: HOP-92; assay: Growth inhibition of human HOP-92 cells assessed as cell growth at 100 uM incubated for 48 hrs by sulforhodamine B assay relative to control; type: functional; settings: read-out: Activity

SMILES | growth at 100 µM
Cc1cc(C)c(NC(=O)c2sc3nc4c(cc3c2N)CN(Cc2ccccc2)CC4)c(C)c1 | -7%

system: MCF7; assay: Growth inhibition of human MCF7 cells assessed as cell growth at 0.1 uM incubated for 48 hrs by sulforhodamine B assay relative to control; type: functional; settings: read-out: Activity

SMILES | growth at 0.1 µM
Cc1cc(C)c(NC(=O)c2sc3nc4c(cc3c2N)CN(Cc2ccccc2)CC4)c(C)c1 | 91%

system: SW-620; assay: Growth inhibition of human SW-620 cells assessed as cell growth at 0.1 uM incubated for 48 hrs by sulforhodamine B assay relative to control; type: functional; settings: read-out: Activity

SMILES | growth at 0.1 µM
Cc1cc(C)c(NC(=O)c2sc3nc4c(cc3c2N)CN(Cc2ccccc2)CC4)c(C)c1 | 98%

system: SNB-19; assay: Growth inhibition of human SNB-19 cells incubated for 48 hrs by sulforhodamine B assay; type: functional; settings: not given
In short: (§3)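 NCI DTP 60-line human tumour panel. Dose-response curves were run only for ligands active in the initial 10 µM screen. GI50 (concentration giving 50% of maximal inhibition of proliferation) and TGI (concentration giving total growth inhibition) were derived from these curves.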

SMILES | GI50 | LC50 | TGI
Cc1cc(C)c(NC(=O)c2sc3nc4c(cc3c2N)CN(Cc2ccccc2)CC4)c(C)c1 | 7.21 µM | > 100 µM | > 100 µM

system: SF-268; assay: Growth inhibition of human SF-268 cells incubated for 48 hrs by sulforhodamine B assay; type: functional; settings: not given; in short: as §3

SMILES | GI50 | LC50 (concentration killing 50% of cells) | TGI
Cc1cc(C)c(NC(=O)c2sc3nc4c(cc3c2N)CN(Cc2ccccc2)CC4)c(C)c1 | 6.93 µM | > 100 µM | 64.8 µM

system: SK-OV-3; assay: Growth inhibition of human SK-OV-3 cells incubated for 48 hrs by sulforhodamine B assay; type: functional; settings: not given; in short: as §3

SMILES | GI50 | TGI
Cc1cc(C)c(NC(=O)c2sc3nc4c(cc3c2N)CN(Cc2ccccc2)CC4)c(C)c1 | 5.35 µM | > 100 µM

same assay, conditions: read-out: LC50 (the source's name)

SMILES | CC50
Cc1cc(C)c(NC(=O)c2sc3nc4c(cc3c2N)CN(Cc2ccccc2)CC4)c(C)c1 | > 100 µM

system: SN12C; assay: Growth inhibition of human SN12C cells assessed as cell growth at 0.1 uM incubated for 48 hrs by sulforhodamine B assay relative to control; type: functional; settings: read-out: Activity

SMILES | growth at 0.1 µM
Cc1cc(C)c(NC(=O)c2sc3nc4c(cc3c2N)CN(Cc2ccccc2)CC4)c(C)c1 | 101%

system: PC-3; assay: Growth inhibition of human PC-3 cells assessed as cell growth at 100 uM incubated for 48 hrs by sulforhodamine B assay relative to control; type: functional; settings: read-out: Activity

SMILES | growth at 100 µM
Cc1cc(C)c(NC(=O)c2sc3nc4c(cc3c2N)CN(Cc2ccccc2)CC4)c(C)c1 | 15%

system: SR; assay: Growth inhibition of human SR cells assessed as cell growth at 100 uM incubated for 48 hrs by sulforhodamine B assay relative to control; type: functional; settings: read-out: Activity

SMILES | growth at 100 µM
Cc1cc(C)c(NC(=O)c2sc3nc4c(cc3c2N)CN(Cc2ccccc2)CC4)c(C)c1 | -16%

system: K562; assay: Growth inhibition of human K562 cells incubated for 48 hrs by sulforhodamine B assay; type: functional; settings: not given; in short: as §2

SMILES | GI50 | LC50 (concentration killing 50% of cells) | TGI
Cc1cc(C)c(NC(=O)c2sc3nc4c(cc3c2N)CN(Cc2ccccc2)CC4)c(C)c1 | 0.903 µM | > 100 µM | > 100 µM

system: RXF 393; assay: Growth inhibition of human RXF 393 cells incubated for 48 hrs by sulforhodamine B assay; type: functional; settings: not given; in short: as §3

SMILES | GI50 | TGI
Cc1cc(C)c(NC(=O)c2sc3nc4c(cc3c2N)CN(Cc2ccccc2)CC4)c(C)c1 | 2.45 µM | 18.5 µM

same assay, conditions: read-out: LC50 (the source's name)

SMILES | CC50
Cc1cc(C)c(NC(=O)c2sc3nc4c(cc3c2N)CN(Cc2ccccc2)CC4)c(C)c1 | > 100 µM

system: A498; assay: Growth inhibition of human A498 cells assessed as cell growth at 100 uM incubated for 48 hrs by sulforhodamine B assay relative to control; type: functional; settings: read-out: Activity; in short: as §1

SMILES | growth at 100 µM
Cc1cc(C)c(NC(=O)c2sc3nc4c(cc3c2N)CN(Cc2ccccc2)CC4)c(C)c1 | -2%

system: SN12C; assay: Growth inhibition of human SN12C cells assessed as cell growth at 1 uM incubated for 48 hrs by sulforhodamine B assay relative to control; type: functional; settings: read-out: Activity

SMILES | growth at 1 µM
Cc1cc(C)c(NC(=O)c2sc3nc4c(cc3c2N)CN(Cc2ccccc2)CC4)c(C)c1 | 92%

system: M14; assay: Growth inhibition of human M14 cells assessed as cell growth at 100 uM incubated for 48 hrs by sulforhodamine B assay relative to control; type: functional; settings: read-out: Activity

SMILES | growth at 100 µM
Cc1cc(C)c(NC(=O)c2sc3nc4c(cc3c2N)CN(Cc2ccccc2)CC4)c(C)c1 | -18%

system: SNB-75; assay: Growth inhibition of human SNB-75 cells assessed as cell growth at 0.1 uM incubated for 48 hrs by sulforhodamine B assay relative to control; type: functional; settings: read-out: Activity

SMILES | growth at 0.1 µM
Cc1cc(C)c(NC(=O)c2sc3nc4c(cc3c2N)CN(Cc2ccccc2)CC4)c(C)c1 | 94%

system: HCT-15; assay: Growth inhibition of human HCT-15 cells assessed as cell growth at 0.1 uM incubated for 48 hrs by sulforhodamine B assay relative to control; type: functional; settings: read-out: Activity

SMILES | growth at 0.1 µM
Cc1cc(C)c(NC(=O)c2sc3nc4c(cc3c2N)CN(Cc2ccccc2)CC4)c(C)c1 | 93%

system: RPMI-8226; assay: Growth inhibition of human RPMI-8226 cells assessed as cell growth at 0.1 uM incubated for 48 hrs by sulforhodamine B assay relative to control; type: functional; settings: read-out: Activity

SMILES | growth at 0.1 µM
Cc1cc(C)c(NC(=O)c2sc3nc4c(cc3c2N)CN(Cc2ccccc2)CC4)c(C)c1 | 100%

system: MDA-MB-435; assay: Growth inhibition of human MDA-MB-435 cells assessed as cell growth at 0.1 uM incubated for 48 hrs by sulforhodamine B assay relative to control; type: functional; settings: read-out: Activity

SMILES | growth at 0.1 µM
Cc1cc(C)c(NC(=O)c2sc3nc4c(cc3c2N)CN(Cc2ccccc2)CC4)c(C)c1 | 96%

system: MDA-MB-435; assay: Growth inhibition of human MDA-MB-435 cells assessed as cell growth at 0.01 uM incubated for 48 hrs by sulforhodamine B assay relative to control; type: functional; settings: read-out: Activity

SMILES | growth at 0.01 µM
Cc1cc(C)c(NC(=O)c2sc3nc4c(cc3c2N)CN(Cc2ccccc2)CC4)c(C)c1 | 92%

system: T47D; assay: Growth inhibition of human T47D cells incubated for 48 hrs by sulforhodamine B assay; type: functional; settings: not given; in short: as §3

SMILES | GI50 | TGI
Cc1cc(C)c(NC(=O)c2sc3nc4c(cc3c2N)CN(Cc2ccccc2)CC4)c(C)c1 | 2.62 µM | > 100 µM

same assay, conditions: read-out: LC50 (the source's name)

SMILES | CC50
Cc1cc(C)c(NC(=O)c2sc3nc4c(cc3c2N)CN(Cc2ccccc2)CC4)c(C)c1 | > 100 µM

system: NCI/ADR-RES; assay: Growth inhibition of human NCI/ADR-RES cells incubated for 48 hrs by sulforhodamine B assay; type: functional; settings: not given; in short: as §2

SMILES | GI50 | TGI
Cc1cc(C)c(NC(=O)c2sc3nc4c(cc3c2N)CN(Cc2ccccc2)CC4)c(C)c1 | 1.64 µM | 6.24 µM

same assay, conditions: read-out: LC50 (the source's name)

SMILES | CC50
Cc1cc(C)c(NC(=O)c2sc3nc4c(cc3c2N)CN(Cc2ccccc2)CC4)c(C)c1 | > 100 µM

system: A498; assay: Growth inhibition of human A498 cells assessed as cell growth at 1 uM incubated for 48 hrs by sulforhodamine B assay relative to control; type: functional; settings: read-out: Activity; in short: as §1

SMILES | growth at 1 µM
Cc1cc(C)c(NC(=O)c2sc3nc4c(cc3c2N)CN(Cc2ccccc2)CC4)c(C)c1 | 58%

system: SK-MEL-2; assay: Growth inhibition of human SK-MEL-2 cells assessed as cell growth at 1 uM incubated for 48 hrs by sulforhodamine B assay relative to control; type: functional; settings: read-out: Activity

SMILES | growth at 1 µM
Cc1cc(C)c(NC(=O)c2sc3nc4c(cc3c2N)CN(Cc2ccccc2)CC4)c(C)c1 | 96%

system: A549; assay: Growth inhibition of human A549/ATCC cells assessed as cell growth at 0.1 uM incubated for 48 hrs by sulforhodamine B assay relative to control; type: functional; settings: read-out: Activity; in short: as §1

SMILES | growth at 0.1 µM
Cc1cc(C)c(NC(=O)c2sc3nc4c(cc3c2N)CN(Cc2ccccc2)CC4)c(C)c1 | 96%

system: COLO 205; assay: Growth inhibition of human COLO 205 cells incubated for 48 hrs by sulforhodamine B assay; type: functional; settings: not given; in short: as §1

SMILES | GI50 | LC50 (concentration killing 50% of cells) | TGI
Cc1cc(C)c(NC(=O)c2sc3nc4c(cc3c2N)CN(Cc2ccccc2)CC4)c(C)c1 | 2.98 µM | 68.8 µM | 10.1 µM

system: UACC-257; assay: Growth inhibition of human UACC-257 cells assessed as cell growth at 0.1 uM incubated for 48 hrs by sulforhodamine B assay relative to control; type: functional; settings: read-out: Activity

SMILES | growth at 0.1 µM
Cc1cc(C)c(NC(=O)c2sc3nc4c(cc3c2N)CN(Cc2ccccc2)CC4)c(C)c1 | 93%
